The nature of assay [1]: Antitumor activity against human MM1 cells after 24 to 72 hrs by MTT assay. It is filed as functional, cell-based. Put shortly:
(§1)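 Myeloma lines grown in RPMI 1640 with 10% heat-inactivated FBS and 2 mM glutamine. 20,000 cells/well were exposed to a dilution range of compound in RPMI1640/10% FBS (final DMSO ≤0.1%), with vehicle-only controls, at 37 °C for 24–72 h (typically 72 h). MTT was added for 2 h at 37 °C, then lysis buffer (20% SDS, 50% DMF, pH 4.7) for 6 h.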

Assay [2] is described as follows: Antitumor activity against human OCI-My4 cells after 24 to 72 hrs by MTT assay. It is filed as functional, cell-based. Put shortly: as §1
(In general: Tetrazolium dyes change colour on reduction, which living cells bring about.)

For the next assay, the system named is U-266. As to the kind of experiment: Antitumor activity against human U266 cells after 24 to 72 hrs by MTT assay. It is filed as functional, cell-based. Put shortly: as §1
The nature of assay [3]: Antitumor activity against human U373MG cells after 24 to 72 hrs by MTT assay. It is filed as functional, cell-based, U-373MG ATCC. Particulars: U373 MG. Put shortly: (§2)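 Tumor cells were plated at 20,000/well and given serially diluted compound in RPMI1640 with 10% FBS (final DMSO ≤0.1%) or vehicle alone, then incubated 24–72 h at 37 °C.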
Assay [4] in a line: Antitumor activity against human U87MG cells after 24 to 72 hrs by MTT assay. It is filed as functional, cell-based, U-87MG ATCC. To be noted: U-87 MG. Put shortly:
as §2

The test system of a further assay is U373 MG. In words: Ratio of AG490 IC50 to compound IC50 for human U373MG cells. It is filed as functional, U-373MG ATCC.
The subject of a further assay is U-87 MG. As to the kind of experiment: Ratio of AG490 IC50 to compound IC50 for human U87MG cells. It is filed as functional, U-87MG ATCC.

We go through 47 compounds from ChEMBL document CHEMBL1921756, “Tyrphostin-like compounds with ubiquitin modulatory activity as possible therapeutic agents for multiple myeloma” (Bioorg Med Chem, 2011).

The structures appear in SMILES notation.

Take `N#C/C(=C\c1ccc([N+](=O)[O-])cc1)C(=O)NCc1ccccc1`: the IC50 in assay [1] was found to be 7.5 µM; in assay [2], 12 µM; with U-266 it was 9 µM.
In the same order, the values of `CCC[C@H](NC(=O)/C(C#N)=C/c1cccc(Br)n1)c1ccccc1` are 1 µM, 1.5 µM and 1.3 µM.
For the compound `C[C@H](NC(=O)/C(C#N)=C/c1cccc(Br)n1)c1ccc(Br)cc1`, the IC50 in assay [1] came to 1.5 µM; in assay [2], 2 µM; in the assay on U-266, 1.8 µM.
Turning to `COc1ccc([C@H](C)NC(=O)/C(C#N)=C/c2cccc(Br)n2)cc1`, the results for the IC50 (in assay [1]; in assay [2]; in the assay with U-266) were 1.2 µM, 1.8 µM and 1.4 µM, respectively.
As to `N#C/C(=C\c1cccc(Br)n1)C(=O)N[C@@H]1CCc2ccccc21`, the concentration for half-maximal inhibition (IC50) in assay [1] is 2 µM; with U-266, 2.5 µM.
Consider `N#C/C(=C\c1cccc(Br)n1)C(=O)N[C@@H]1CCCc2ccccc21`, for which the IC50 in assay [1] amounted to 1.5 µM; with U-266, 1.9 µM.
With `C[C@H](NC(=O)/C(C#N)=C/c1cccc(Br)n1)c1ccc(Cl)cc1`, the half-maximal inhibitory concentration (IC50) in assay [1] was found to be 1.6 µM; in assay [2], 2.3 µM; in the assay with U-266, 2 µM.
In the same order, the values of `N#C/C(=C\c1cccc(Br)n1)C(=O)N[C@@H](CO)c1ccccc1` are 2.8 µM, 3.9 µM and 3.5 µM.
In the case of `CC[C@H](NC(=O)/C(C#N)=C/c1cccc(Br)n1)c1ccccc1`, the IC50 in assay [1] came to 1.1 µM; in assay [2], 1.7 µM; in the assay with U-266, 1.4 µM.
In the same order, the values of `COc1cccc([C@H](C)NC(=O)/C(C#N)=C/c2cccc(Br)n2)c1` are 2.4 µM, 3.1 µM and 2.8 µM.
Consider `N#C/C(=C\c1cccc(Br)n1)C(=O)N[C@H](c1ccccc1)C(F)(F)F`, for which the 50% inhibitory concentration (IC50) in assay [1] was found to be 9.6 µM; with U-266, 11.1 µM.
`C[C@H](NC(=O)/C(C#N)=C/c1cccc(Br)n1)c1cccc(C(F)(F)F)c1`: the figures for the IC50 (in assay [1]; in assay [2]; with U-266) were 1.3 µM, 1.8 µM and 1.6 µM, respectively.
As to `C[C@H](NC(=O)/C(C#N)=C/c1cccc(Br)n1)c1ccc(F)cc1`, the IC50 came out at 1.2 µM in assay [1] and 1.4 µM in the assay with U-266.
As to `C[C@H](NC(=O)/C(C#N)=C/c1cccc(Br)n1)c1cc(C(F)(F)F)cc(C(F)(F)F)c1`, the half-maximal inhibitory concentration (IC50) amounted to 1.3 µM in assay [1] and 1.5 µM in the assay on U-266.
As to `COC(=O)C[C@H](NC(=O)/C(C#N)=C/c1cccc(Br)n1)c1ccccc1`, the IC50 in assay [1] was determined as 3.1 µM; in the assay on U-266, 3.3 µM.
On to `C[C@H](NC(=O)/C(C#N)=C/c1cccc(Br)n1)c1ccccc1F`, for which the concentration for half-maximal inhibition (IC50) in assay [1] worked out at 1.8 µM; in assay [2] it was 2.4 µM; in the assay with U-266, 2 µM.
In the case of `N#C/C(=C\c1ccc(Cl)c([N+](=O)[O-])c1)C(=O)NC(c1ccccc1)C1CC1` (stereo not given), the values for the IC50 (in assay [1]; in assay [2]; with U-266) were 2.5 µM, 2.9 µM and 2.8 µM, respectively.
With `N#C/C(=C\c1ccc(N2CCCCC2)cc1)C(=O)NC(c1ccccc1)C1CC1` (stereo not given), the IC50 (in assay [1]; in the assay with U-266) was more than 10 µM in each case.
For `N#C/C(=C\c1cccc(Br)n1)C(=O)N[C@H](c1ccccc1)C1CC1`, the half-maximal inhibitory concentration (IC50) in assay [1] was determined as 1.4 µM.
Regarding `CCCCCCc1ccc(/C=C(\C#N)C(=O)NC(c2ccccc2)C2CC2)cc1` (stereo not given), the IC50 in assay [1] was more than 10 µM.
Compound `C[C@H](NC(=O)/C(C#N)=C/c1cccc(Br)n1)c1ccc(N)cc1` returned a 50% inhibitory concentration (IC50) in assay [1] of more than 10 µM.
The compound `N#C/C(=C\c1cccc(Br)n1)C(=O)NCc1cccc(N)c1` came in with a concentration for half-maximal inhibition (IC50) in assay [1] of more than 10 µM.
Regarding `CCC[C@H](NC(=O)/C(C#N)=C/c1ccc([N+](=O)[O-])cc1)c1ccccc1`, the half-maximal inhibitory concentration (IC50) is 2.94 µM in assay [1] and 3.6 µM with U-266.
Compound `CCC[C@H](NC(=O)/C(C#N)=C/c1ccc([N+](=O)[O-])cc1[N+](=O)[O-])c1ccccc1` had a concentration for half-maximal inhibition (IC50) in assay [1] of more than 10 µM.
Take `CCC[C@H](NC(=O)/C(C#N)=C/c1ccccc1)c1ccccc1`: the figures for the IC50 (in assay [1]; with U-266) were 6.25 µM and 7.2 µM, respectively.
Regarding `CCC[C@H](NC(=O)/C(C#N)=C/c1cccc([N+](=O)[O-])c1)c1ccccc1`, the concentration for half-maximal inhibition (IC50) in assay [1] was found to be 1.73 µM; in assay [2], 2.2 µM; with U-266, 2.1 µM.
In the case of `CCC[C@H](NC(=O)/C(C#N)=C/c1ccc(Cl)c([N+](=O)[O-])c1)c1ccccc1`, the values for the IC50 (in assay [1]; in assay [2]; with U-266) were 1.58 µM, 1.9 µM and 1.8 µM, respectively.
In the case of `CCC[C@H](NC(=O)/C(C#N)=C/c1c(Cl)cccc1[N+](=O)[O-])c1ccccc1`, in assay [1], the IC50 was more than 10 µM.
`CCC[C@H](NC(=O)/C(C#N)=C/c1ccc(O)cc1)c1ccccc1`: the IC50 in assay [1] was more than 10 µM.
`CCC[C@H](NC(=O)/C(C#N)=C/c1ccc(O)c([N+](=O)[O-])c1)c1ccccc1`: the values for the IC50 (in assay [1]; in assay [2]; in the assay with U-266) were 8.2 µM, 9.7 µM and 9.3 µM, respectively.
Consider `CCC[C@H](NC(=O)/C(C#N)=C/c1ccc(O)c(Br)c1)c1ccccc1`, for which, in assay [1], the IC50 is more than 10 µM.
As to `CC(=O)OC[C@H](NC(=O)/C(C#N)=C/c1cccc(Br)n1)c1ccccc1`, the results for the half-maximal inhibitory concentration (IC50) (in assay [1]; in assay [2]; in the assay with U-266) were 2.6 µM, 2.9 µM and 2.8 µM, respectively.
For `C[C@H](NC(=O)/C(C#N)=C/c1ccc([N+](=O)[O-])c([N+](=O)[O-])c1)c1ccccc1`, in assay [1], the IC50 was more than 10 µM.
As for `N#C/C(=C\c1cccc(Br)n1)C(=O)NC(c1ccccc1)c1ccccc1`, the concentration for half-maximal inhibition (IC50) turned out to be 5 µM in assay [1], 6.2 µM in assay [2] and 5.8 µM in the assay on U-266.
As for `N#C/C(=C\c1cccc(Br)n1)C(=O)N[C@@H](Cc1ccccc1)c1ccccc1`, the figures for the IC50 (in assay [1]; in assay [2]; in the assay with U-266) were 2.5 µM, 2.9 µM and 2.7 µM, respectively.
In the case of `N#C/C(=C\c1ccc(Cl)c([N+](=O)[O-])c1)C(=O)N[C@@H](CO)c1ccccc1`, the 50% inhibitory concentration (IC50) in assay [1] was more than 10 µM.
In turn, `C[C@H](NC(=O)/C(C#N)=C/c1ccc2c(c1)OCCN2C)c1ccccc1` gave a half-inhibitory concentration (IC50) in assay [1] of more than 10 µM.
Consider `C[C@H](NC(=O)/C(C#N)=C/c1ccc2c(c1)OC(F)(F)O2)c1ccccc1`, for which the half-maximal inhibitory concentration (IC50) in assay [1] is more than 10 µM.
`N#C/C(=C\c1ccc(-c2cccc([N+](=O)[O-])c2)o1)C(=O)NC(c1ccccc1)C1CC1` (stereo not given) gave an IC50 in assay [1] of more than 10 µM.
In turn, `CCC(NC(=O)/C(C#N)=C/c1ccc(-c2cccc([N+](=O)[O-])c2)o1)c1ccccc1` (stereo not given) gave an IC50 in assay [1] of more than 10 µM.
Take `N#C/C(=C\c1ccc(-c2cccc([N+](=O)[O-])c2)o1)C(=O)NCc1ccccc1Cl`: in assay [1], the half-maximal inhibitory concentration (IC50) was more than 10 µM.
`Cc1ccc(CNC(=O)/C(C#N)=C/c2ccc(-c3cccc([N+](=O)[O-])c3)o2)cc1` showed an IC50 in assay [1] of more than 10 µM.
In the case of `COc1cccc(CNC(=O)/C(C#N)=C/c2ccc(-c3cccc([N+](=O)[O-])c3)o2)c1`, in assay [1], the concentration for half-maximal inhibition (IC50) was more than 10 µM.
In turn, `Cc1ccc(CNC(=O)/C(C#N)=C/c2ccc(-c3cccc([N+](=O)[O-])c3)o2)o1` showed a concentration for half-maximal inhibition (IC50) in assay [1] of more than 10 µM.
For the compound `N#C/C(=C\c1ccc(O)c(O)c1)C(=O)NCc1ccccc1`, the half-inhibitory concentration (IC50) in assay [1] is more than 10 µM; in assay [2] it was more than 12.5 µM; with U-266, more than 12.5 µM.
`N#C/C(=C\c1cccc(Br)n1)C(=O)NC(c1ccccc1)C1CC1` (racemic): the figures for the 50% inhibitory concentration (IC50) (in assay [1]; in assay [2]; in the assay on U-266) were 1.1 µM, 1.6 µM and 1.3 µM, respectively.
As for `C[C@H](NC(=O)/C(C#N)=C/c1cccc(Br)n1)c1ccccc1` [WP 1066], the half-inhibitory concentration (IC50) in assay [3] turned out to be 3.7 µM; in assay [1], 1.2 µM; in assay [4] it was 5.6 µM; in assay [2], 1.8 µM; in the assay on U-266, 1.5 µM. The “Ratio IC50” value with U373 MG is 8; with U-87 MG it was 18.

One may read the IC50 as the midpoint of a concentration-inhibition curve.
